According to ChEMBL document CHEMBL5303300, “EUbOPEN Chemogenomics Library - Multiplex” (2023):
Values joined by “and” are separate entries in the source; they are usually repeats but may differ in a detail not shown here. Identical values can stand only once.

Columns and labels:
Assay type in all cases: toxicity, cell-based
[1] = tested on: U2OS; assay: Multiplex assay against U2OS; conditions: human, number of replicates 2
How it was run: (§1)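 At seeding, live cells were stained with Hoechst33342, BioTracker Green Microtubule Cytoskeleton Dye, MitoTracker Red and Annexin V Alexa Fluor 680. After compound addition they were imaged on a CQ1 microscope at 37°C and 5% CO2, and CellPathfinder machine-learning gating sorted them into Hoechst high-intensity objects or normal cells, with normal cells further split into healthy, pyknosed or fragmented nuclei and pyknosed cells into mitotic or apoptotic. Tubulin, mitochondrial-mass and membrane-permeability phenotypes are given as per cents of cells with healthy nuclei.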

[2] = tested on: Fibroblast; assay: Multiplex assay against human fibroblast; conditions: number of replicates 2; how it was run: as §1
[3] = tested on: HEK-293T; assay: Multiplex assay against HEK293T; conditions: human, number of replicates 2; how it was run: as §1
[4] = 12 h, 1 µM, compound concentration 1 uM
[5] = 12 h, 10 µM, compound concentration 10 uM
[6] = 24 h, 1 µM, compound concentration 1 uM
[7] = 24 h, 10 µM, compound concentration 10 uM
[8] = 48 h, 1 µM, compound concentration 1 uM
[9] = 48 h, 10 µM, compound concentration 10 uM

COc1c(OCCCN2CCOCC2)ccc2c1N=C(NC(=O)c1cnc(N)nc1)N1CCN=C21 [COPANLISIB]
Population Apoptotic (%) [1, 4]: 100% and 76%
Population Healthy Nuclei (%) [1, 4]: 60% and 87%
Population Hoechst High Intensity Objects (%) [1, 4]: 0%
Population Membrane Permeable-Phenotype (%) [1, 4]: 0% and 2%
Population Mitochondria Different-Phenotype (%) [1, 4]: 0%
Population Mitotic Cells (%) [1, 4]: 0% and 23%
Population Normal (%) [1, 4]: 100%
Population Pyknosed Nuclei (%) [1, 4]: 4% and 7%
Population Tubulin-Different-Phenotype (%) [1, 4]: 93% and 90%
Population Apoptotic (%) [1, 5]: 100% and 76%
Population Healthy Nuclei (%) [1, 5]: 32% and 80%
Population Hoechst High Intensity Objects (%) [1, 5]: 0%
Population Mitochondria Different-Phenotype (%) [1, 5]: 10% and 1%
Population Mitotic Cells (%) [1, 5]: 0% and 24%
Population Normal (%) [1, 5]: 100%
Population Pyknosed Nuclei (%) [1, 5]: 16% and 15%
Population Tubulin-Different-Phenotype (%) [1, 5]: 80%
Population Apoptotic (%) [1, 6]: 100% and 70%
Population Healthy Nuclei (%) [1, 6]: 56% and 86%
Population Hoechst High Intensity Objects (%) [1, 6]: 0%
Population Membrane Permeable-Phenotype (%) [1, 6]: 0% and 2%
Population Mitochondria Different-Phenotype (%) [1, 6]: 0% and 1%
Population Normal (%) [1, 6]: 100%
Population Pyknosed Nuclei (%) [1, 6]: 8% and 10%
Population Tubulin-Different-Phenotype (%) [1, 6]: 100% and 89%
Population Apoptotic (%) [1, 7]: 50% and 64%
Population Hoechst High Intensity Objects (%) [1, 7]: 2% and 0%
Population Mitotic Cells (%) [1, 7]: 50% and 35%
Population Normal (%) [1, 7]: 97% and 100%
Population Pyknosed Nuclei (%) [1, 7]: 22%
Population Tubulin-Different-Phenotype (%) [1, 7]: 75% and 84%
Population Apoptotic (%) [1, 8]: 80% and 72%
Population Healthy Nuclei (%) [1, 8]: 41% and 88%
Population Hoechst High Intensity Objects (%) [1, 8]: 4% and 0%
Population Membrane Permeable-Phenotype (%) [1, 8]: 0% and 2%
Population Mitochondria Different-Phenotype (%) [1, 8]: 0% and 1%
Population Mitotic Cells (%) [1, 8]: 20% and 27%
Population Normal (%) [1, 8]: 96% and 99%
Population Pyknosed Nuclei (%) [1, 8]: 20% and 8%
Population Tubulin-Different-Phenotype (%) [1, 8]: 100% and 95%
Population Apoptotic (%) [1, 9]: 92% and 79%
Population Hoechst High Intensity Objects (%) [1, 9]: 0% and 1%
Population Mitochondria Different-Phenotype (%) [1, 9]: 0% and 3%
Population Mitotic Cells (%) [1, 9]: 7% and 20%
Population Normal (%) [1, 9]: 100% and 98%
Population Pyknosed Nuclei (%) [1, 9]: 34% and 35%
Population Apoptotic (%) [2, 4]: 39% and 50%
Population Fragmented Nuclei (%) [2, 4]: 8% and 10%
Population Healthy Nuclei (%) [2, 4]: 65% and 63%
Population Hoechst High Intensity Objects (%) [2, 4]: 0%
Population Membrane Permeable-Phenotype (%) [2, 4]: 1% and 7%
Population Mitochondria Different-Phenotype (%) [2, 4]: 0% and 3%
Population Mitotic Cells (%) [2, 4]: 60% and 50%
Population Normal (%) [2, 4]: 100%
Population Pyknosed Nuclei (%) [2, 4]: 26%
Population Tubulin-Different-Phenotype (%) [2, 4]: 1% and 7%
Total Cell Count [2, 4]: 157 and 180
Population Apoptotic (%) [2, 5]: 52% and 45%
Population Fragmented Nuclei (%) [2, 5]: 10% and 13%
Population Healthy Nuclei (%) [2, 5]: 77% and 74%
Population Hoechst High Intensity Objects (%) [2, 5]: 0%
Population Membrane Permeable-Phenotype (%) [2, 5]: 7% and 2%
Population Mitochondria Different-Phenotype (%) [2, 5]: 3% and 2%
Population Mitotic Cells (%) [2, 5]: 47% and 54%
Population Normal (%) [2, 5]: 100%
Population Pyknosed Nuclei (%) [2, 5]: 12% and 11%
Total Cell Count [2, 5]: 149 and 188
Population Apoptotic (%) [2, 6]: 48% and 57%
Population Fragmented Nuclei (%) [2, 6]: 14% and 8%
Population Healthy Nuclei (%) [2, 6]: 60% and 71%
Population Hoechst High Intensity Objects (%) [2, 6]: 0%
Population Membrane Permeable-Phenotype (%) [2, 6]: 2% and 5%
Population Mitochondria Different-Phenotype (%) [2, 6]: 1% and 2%
Population Mitotic Cells (%) [2, 6]: 51% and 42%
Population Normal (%) [2, 6]: 100%
Population Pyknosed Nuclei (%) [2, 6]: 25% and 20%
Population Tubulin-Different-Phenotype (%) [2, 6]: 2% and 5%
Total Cell Count [2, 6]: 155 and 165
Population Apoptotic (%) [2, 7]: 76% and 60%
Population Fragmented Nuclei (%) [2, 7]: 18% and 16%
Population Healthy Nuclei (%) [2, 7]: 63% and 72%
Population Hoechst High Intensity Objects (%) [2, 7]: 0%
Population Membrane Permeable-Phenotype (%) [2, 7]: 3% and 0%
Population Mitochondria Different-Phenotype (%) [2, 7]: 2% and 1%
Population Mitotic Cells (%) [2, 7]: 23% and 39%
Population Normal (%) [2, 7]: 100%
Population Pyknosed Nuclei (%) [2, 7]: 17% and 11%
Population Tubulin-Different-Phenotype (%) [2, 7]: 9% and 2%
Total Cell Count [2, 7]: 174 and 209
Population Apoptotic (%) [2, 8]: 73% and 57%
Population Fragmented Nuclei (%) [2, 8]: 7% and 14%
Population Healthy Nuclei (%) [2, 8]: 70% and 71%
Population Hoechst High Intensity Objects (%) [2, 8]: 0%
Population Membrane Permeable-Phenotype (%) [2, 8]: 6% and 10%
Population Mitochondria Different-Phenotype (%) [2, 8]: 0%
Population Mitotic Cells (%) [2, 8]: 26% and 42%
Population Normal (%) [2, 8]: 100%
Population Pyknosed Nuclei (%) [2, 8]: 21% and 14%
Population Tubulin-Different-Phenotype (%) [2, 8]: 2% and 3%
Total Cell Count [2, 8]: 140 and 176
Population Apoptotic (%) [2, 9]: 68% and 77%
Population Fragmented Nuclei (%) [2, 9]: 15% and 18%
Population Healthy Nuclei (%) [2, 9]: 70%
Population Hoechst High Intensity Objects (%) [2, 9]: 1% and 0%
Population Membrane Permeable-Phenotype (%) [2, 9]: 11% and 4%
Population Mitochondria Different-Phenotype (%) [2, 9]: 1% and 2%
Population Mitotic Cells (%) [2, 9]: 32% and 22%
Population Normal (%) [2, 9]: 98% and 100%
Population Pyknosed Nuclei (%) [2, 9]: 14% and 10%
Total Cell Count [2, 9]: 176 and 205
Population Apoptotic (%) [3, 4]: 66% and 65%
Population Fragmented Nuclei (%) [3, 4]: 7% and 3%
Population Healthy Nuclei (%) [3, 4]: 66% and 82%
Population Hoechst High Intensity Objects (%) [3, 4]: 14% and 12%
Population Membrane Permeable-Phenotype (%) [3, 4]: 2% and 1%
Population Mitochondria Different-Phenotype (%) [3, 4]: 43% and 39%
Population Mitotic Cells (%) [3, 4]: 33% and 34%
Population Normal (%) [3, 4]: 85% and 87%
Population Pyknosed Nuclei (%) [3, 4]: 25% and 13%
Population Tubulin-Different-Phenotype (%) [3, 4]: 57% and 58%
Total Cell Count [3, 4]: 337 and 345
Population Apoptotic (%) [3, 5]: 67% and 62%
Population Fragmented Nuclei (%) [3, 5]: 7% and 2%
Population Healthy Nuclei (%) [3, 5]: 74% and 83%
Population Hoechst High Intensity Objects (%) [3, 5]: 13% and 11%
Population Membrane Permeable-Phenotype (%) [3, 5]: 1% and 0%
Population Mitochondria Different-Phenotype (%) [3, 5]: 60% and 66%
Population Mitotic Cells (%) [3, 5]: 32% and 37%
Population Normal (%) [3, 5]: 86% and 88%
Population Pyknosed Nuclei (%) [3, 5]: 18% and 13%
Population Tubulin-Different-Phenotype (%) [3, 5]: 68% and 71%
Total Cell Count [3, 5]: 237 and 220
Population Apoptotic (%) [3, 6]: 76% and 67%
Population Fragmented Nuclei (%) [3, 6]: 5% and 3%
Population Healthy Nuclei (%) [3, 6]: 74% and 80%
Population Hoechst High Intensity Objects (%) [3, 6]: 16% and 20%
Population Membrane Permeable-Phenotype (%) [3, 6]: 1%
Population Mitochondria Different-Phenotype (%) [3, 6]: 35% and 33%
Population Mitotic Cells (%) [3, 6]: 23% and 32%
Population Normal (%) [3, 6]: 83% and 79%
Population Pyknosed Nuclei (%) [3, 6]: 20% and 15%
Population Tubulin-Different-Phenotype (%) [3, 6]: 56% and 60%
Total Cell Count [3, 6]: 382 and 316
Population Apoptotic (%) [3, 7]: 80% and 50%
Population Fragmented Nuclei (%) [3, 7]: 6% and 2%
Population Healthy Nuclei (%) [3, 7]: 76% and 82%
Population Hoechst High Intensity Objects (%) [3, 7]: 20% and 16%
Population Membrane Permeable-Phenotype (%) [3, 7]: 2% and 1%
Population Mitochondria Different-Phenotype (%) [3, 7]: 52% and 58%
Population Mitotic Cells (%) [3, 7]: 19% and 50%
Population Normal (%) [3, 7]: 79% and 83%
Population Pyknosed Nuclei (%) [3, 7]: 17% and 15%
Population Tubulin-Different-Phenotype (%) [3, 7]: 67% and 68%
Total Cell Count [3, 7]: 229 and 189
Population Apoptotic (%) [3, 8]: 62% and 63%
Population Fragmented Nuclei (%) [3, 8]: 9% and 12%
Population Healthy Nuclei (%) [3, 8]: 75% and 78%
Population Hoechst High Intensity Objects (%) [3, 8]: 20% and 26%
Population Membrane Permeable-Phenotype (%) [3, 8]: 1% and 3%
Population Mitochondria Different-Phenotype (%) [3, 8]: 16% and 6%
Population Mitotic Cells (%) [3, 8]: 37% and 36%
Population Normal (%) [3, 8]: 79% and 73%
Population Pyknosed Nuclei (%) [3, 8]: 15% and 8%
Population Tubulin-Different-Phenotype (%) [3, 8]: 70% and 43%
Total Cell Count [3, 8]: 374 and 726
Population Apoptotic (%) [3, 9]: 68% and 74%
Population Fragmented Nuclei (%) [3, 9]: 9% and 6%
Population Healthy Nuclei (%) [3, 9]: 66% and 76%
Population Hoechst High Intensity Objects (%) [3, 9]: 20% and 25%
Population Membrane Permeable-Phenotype (%) [3, 9]: 4% and 2%
Population Mitochondria Different-Phenotype (%) [3, 9]: 41% and 45%
Population Mitotic Cells (%) [3, 9]: 31% and 25%
Population Normal (%) [3, 9]: 79% and 74%
Population Pyknosed Nuclei (%) [3, 9]: 24% and 16%
Population Tubulin-Different-Phenotype (%) [3, 9]: 68% and 72%
Total Cell Count [3, 9]: 262 and 245
